Measured values taken from ChEMBL document CHEMBL5649170, “Sustained microglial depletion with CSF1R inhibitor impairs parenchymal plaque development in an Alzheimer's disease model” (Nat Commun, 2019).

What was measured:
[1] = Octanol to water partition coefficient, logD of the compound; assay type: physicochemical
[2] = Permeability in human Caco-2 cells; assay type: ADME, cell-based; conditions: read-out: permeability
[3] = Dissociation constant, pKa of compound; assay type: physicochemical
Mus musculus [4] = test: Antialzheimer activity in 5XFAD mouse assessed as microglial numbers by measuring number of Iba positive cells per FOV in […] cortex at 75 ppm administered as rodent chow starting from 1.5 months and measured after 5 months by immunolabeling based confocal microscopic analysis (reference value: 176 to 654); assay type: functional; conditions: route po, time 3.5 months, 2555 h
Outline: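 5xFAD mice fed PLX3397 at 75 ppm in AIN-76A chow from 1.5 to 5 months of age; retrosplenial and somatosensory cortex sections stained with Thio-S and immunolabeled for IBA1; confocal imaging, IBA1+ cells and plaques quantified per region; two-tailed independent t-test, n = 4–5 per group, mean ± SEM.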

[5] = Inhibition of BCR-KIT (unknown origin) expressed in mouse BaF3 cells assessed as inhibition of BCR-KIT dependent cell proliferation incubated for 3 days by ATPlite 1step Luminescence Assay reagent based assay; conditions: Homo sapiens, BaF3, 72 h
[6] = Inhibition of BCR-CSF1R (unknown origin) expressed in mouse BaF3 cells assessed as inhibition of BCR-CSF1R dependent cell proliferation incubated for 3 days by ATPlite 1step Luminescence Assay reagent based assay; conditions: Homo sapiens, BaF3, 72 h
Brain = test: Drug penetration in mouse brain; assay type: ADME, tissue-based; conditions: in vivo
[7] = Inhibition of BCR-CSF1R (unknown origin) expressed in mouse BaF3 cells assessed as inhibition of IL3-dependent cell proliferation incubated for 3 days by ATPlite 1step Luminescence Assay reagent based assay; conditions: Homo sapiens, BaF3, 72 h
[8] = Inhibition of BCR-KIT (unknown origin) expressed in mouse BaF3 cells assessed as inhibition of IL3 dependent cell proliferation incubated for 3 days by ATPlite 1step Luminescence Assay reagent based assay; conditions: Homo sapiens, BaF3, 72 h
[9] = target: Serine/threonine-protein kinase Nek6 (Homo sapiens, UniProt Q9HC98); test: Inhibition of NEK6 (unknown origin)
[10] = target: Dual specificity tyrosine-phosphorylation-regulated kinase 1B (Homo sapiens, UniProt Q9Y463); test: Inhibition of DYRK1B (unknown origin)
Mus musculus [11] = test: Effect on APP processing pathway in wildtype mouse assessed as full length APP protein signal intensity in cortex at 1200 ppm administered as rodent starting from 1.5 months and measured after 7 months (reference value: 0.124 to 27.917 %); assay type: functional; conditions: route po, time 5.5 months, 4015 h
[12] = target: G protein-coupled receptor kinase 3 (Homo sapiens, UniProt P35626); test: Inhibition of ADRBK2 (unknown origin)
[13] = target: Serine/threonine-protein kinase pim-2 (Homo sapiens, UniProt Q9P1W9); test: Inhibition of PIM2 (unknown origin)
[14] = target: Serine/threonine-protein kinase Nek9 (Homo sapiens, UniProt Q8TD19); test: Inhibition of NEK9 (unknown origin)
[15] = target: Tyrosine-protein kinase ABL2 (Homo sapiens, UniProt P42684); test: Inhibition of ABL2 (unknown origin)
[16] = target: Inhibitor of nuclear factor kappa-B kinase subunit alpha (Homo sapiens, UniProt O15111); test: Inhibition of CHUK (unknown origin)
Mus musculus [17] = test: Antialzheimer activity in 5XFAD mouse assessed as amyloidbeta38 level in detergent soluble thalamus fraction measured per microgram protein at 1200 ppm administered as rodent chow starting from 1.5 months and measured after 7 months by ELISA (reference value: 0 to 0.010 pg); assay type: functional; conditions: route po, time 5.5 months, 4015 h
Outline: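 PLX5622 at 1200 ppm in chow given to 5xFAD mice from 1.5 months to 4 or 7 months of age; cortex and thalamus homogenized in TPER (detergent-soluble), pellets re-homogenized in 70% formic acid and spun 100,000 g, 1 h, 4 °C (insoluble); protein by Bradford/Lowry; Aβ species measured by Meso Scale electrochemiluminescence immunoassay, normalized to protein; n = 7–8 per group at 7 months.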

[18] = Drug concentration in 5XFAD mouse plasma at 1200 ppm administered as rodent chow for 180 days; assay type: ADME, cell-free; conditions: route po, time 180 day
[19] = Effect on Spi1 gene expression in wild type mouse hippocampus at 1200 ppm administered as rodent chow starting from 1.5 months and measured after 7 months by RNA-Seq analysis (reference value: 1.111 to 1.682 RPKM); assay type: functional; conditions: route po, time 5.5 months, 4015 h
[20] = AUC (0 to infinity) in monkey at 1.35 mg/kg, iv administered as single dose; assay type: ADME, organism-based, Macaca mulatta; conditions: rhesus monkey, in vivo
[21] = Cmax in male rat at 45 mg/kg, po administered as single dose via gavage; assay type: ADME, organism-based; conditions: in vivo
[22] = target: Ribosomal protein S6 kinase alpha-6 (Homo sapiens, UniProt Q9UK32); test: Inhibition of RPS6KA6 (unknown origin)
SRSF protein kinase 2 = SRSF protein kinase 2 (Homo sapiens, UniProt P78362); test: Inhibition of SRPK2 (unknown origin)
[23] = Effect on Clec7a gene expression in wild type mouse thalamus at 1200 ppm administered as rodent chow starting from 1.5 months and measured after 7 months by RNA-Seq analysis (reference value: 0.095 to 0.586 RPKM); assay type: functional; conditions: route po, time 5.5 months, 4015 h
Outline: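 WT and 5xFAD mice were treated with 1200 ppm PLX5622 chow or control chow from 1.5 to 7 months of age. Brains were microdissected into cortex, hippocampus and thalamus, and RNA was extracted from tissue powder. Whole-transcriptome RNA-Seq libraries were sequenced, with n = 4 per group per region (48 samples).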

Mus musculus [24] = test: Antialzheimer activity in 5XFAD mouse assessed as average plaque volume in retro spinal cortex at 1200 ppm administered as rodent chow starting from 1.5 months and measured after 7 months by Thio-S staining based confocal microscopic analysis (reference value: 1174.18 to 2460.96 microm3); assay type: functional; conditions: route po, time 5.5 months, 4015 h
[25] = Toxicity in wildtype mouse assessed as time spent in center zone at 1200 ppm administered as rodent chow for 10 to 24 weeks by Open field test (reference value: 32.4 to 76.1 sec); conditions: in vivo, po, time 10-24 weeks
Aurora kinase C = Aurora kinase C (Homo sapiens, UniProt Q9UQB9); test: Inhibition of AURKC (unknown origin)
Mus musculus [26] = test: Antialzheimer activity in 5XFAD mouse assessed as percent change in claudin-5 intensity of Thio-S negative retro spinal cortex at 1200 ppm administered as rodent chow starting from 1.5 months and measured after 4 months by immunolabeling analysis relative to control; assay type: functional; conditions: route po, time 2.5 months, 1825 h
[27] = Prevention of Scn1b gene downregulation in 5XFAD mouse hippocampus assessed as percent change in Reads Per kilo base per Million mapped reads at 1200 ppm administered as rodent chow starting from 1.5 months and measured after 7 months by RNA-Seq analysis (reference value: 53.15 to 80.717 %); assay type: functional; conditions: route po, time 5.5 months, 4015 h
[28] = target: BDNF/NT-3 growth factors receptor (Homo sapiens, UniProt Q16620); test: Inhibition of NTRK2 (unknown origin)
[29] = target: Tyrosine-protein kinase Fyn (Homo sapiens, UniProt P06241); test: Inhibition of FYN (unknown origin)
Mus musculus [30] = test: Effect on APP processing pathway in wildtype mouse assessed as PS1 protein signal intensity in cortex at 1200 ppm administered as rodent starting from 1.5 months and measured after 7 months (reference value: 78.906 to 243.681 %); assay type: functional; conditions: route po, time 5.5 months, 4015 h

Serine/threonine-protein kinase pim-2, sequence (Q9P1W9 whole entry): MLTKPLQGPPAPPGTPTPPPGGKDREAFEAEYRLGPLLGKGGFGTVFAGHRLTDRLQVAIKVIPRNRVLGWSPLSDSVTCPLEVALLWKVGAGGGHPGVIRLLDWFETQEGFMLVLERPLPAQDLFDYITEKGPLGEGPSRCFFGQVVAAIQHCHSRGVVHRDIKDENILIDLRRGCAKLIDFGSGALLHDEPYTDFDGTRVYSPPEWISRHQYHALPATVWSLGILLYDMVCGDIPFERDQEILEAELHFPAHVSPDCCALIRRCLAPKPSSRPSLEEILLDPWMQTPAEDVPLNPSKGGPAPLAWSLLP
Ribosomal protein S6 kinase alpha-6, sequence (Q9UK32 whole entry): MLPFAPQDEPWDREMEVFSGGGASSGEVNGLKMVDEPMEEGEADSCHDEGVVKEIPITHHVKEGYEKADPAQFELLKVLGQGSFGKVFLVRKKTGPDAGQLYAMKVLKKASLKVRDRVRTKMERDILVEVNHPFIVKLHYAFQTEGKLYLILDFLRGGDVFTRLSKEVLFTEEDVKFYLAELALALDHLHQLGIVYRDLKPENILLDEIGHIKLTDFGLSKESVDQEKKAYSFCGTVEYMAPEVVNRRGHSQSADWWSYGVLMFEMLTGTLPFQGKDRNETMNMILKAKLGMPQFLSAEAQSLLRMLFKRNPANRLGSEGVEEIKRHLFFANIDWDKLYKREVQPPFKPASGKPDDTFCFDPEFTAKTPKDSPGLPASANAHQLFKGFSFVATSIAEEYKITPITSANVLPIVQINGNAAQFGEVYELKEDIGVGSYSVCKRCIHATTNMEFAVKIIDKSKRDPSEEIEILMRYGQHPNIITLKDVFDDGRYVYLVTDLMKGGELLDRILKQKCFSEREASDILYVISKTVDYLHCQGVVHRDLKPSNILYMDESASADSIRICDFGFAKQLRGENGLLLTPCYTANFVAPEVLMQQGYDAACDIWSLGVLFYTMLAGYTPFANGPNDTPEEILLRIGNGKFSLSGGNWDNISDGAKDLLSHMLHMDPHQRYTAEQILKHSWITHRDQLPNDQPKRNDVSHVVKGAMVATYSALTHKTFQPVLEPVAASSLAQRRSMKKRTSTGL
Aurora kinase C, sequence (Q9UQB9 whole entry): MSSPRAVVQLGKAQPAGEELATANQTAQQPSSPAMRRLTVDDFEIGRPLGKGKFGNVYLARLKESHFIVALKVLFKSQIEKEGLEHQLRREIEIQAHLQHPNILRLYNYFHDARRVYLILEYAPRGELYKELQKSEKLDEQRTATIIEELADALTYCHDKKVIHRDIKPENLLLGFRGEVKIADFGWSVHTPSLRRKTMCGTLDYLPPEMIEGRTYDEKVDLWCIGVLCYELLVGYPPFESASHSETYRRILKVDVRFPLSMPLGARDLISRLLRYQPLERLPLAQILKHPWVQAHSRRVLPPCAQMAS
BDNF/NT-3 growth factors receptor, sequence (Q16620 whole entry): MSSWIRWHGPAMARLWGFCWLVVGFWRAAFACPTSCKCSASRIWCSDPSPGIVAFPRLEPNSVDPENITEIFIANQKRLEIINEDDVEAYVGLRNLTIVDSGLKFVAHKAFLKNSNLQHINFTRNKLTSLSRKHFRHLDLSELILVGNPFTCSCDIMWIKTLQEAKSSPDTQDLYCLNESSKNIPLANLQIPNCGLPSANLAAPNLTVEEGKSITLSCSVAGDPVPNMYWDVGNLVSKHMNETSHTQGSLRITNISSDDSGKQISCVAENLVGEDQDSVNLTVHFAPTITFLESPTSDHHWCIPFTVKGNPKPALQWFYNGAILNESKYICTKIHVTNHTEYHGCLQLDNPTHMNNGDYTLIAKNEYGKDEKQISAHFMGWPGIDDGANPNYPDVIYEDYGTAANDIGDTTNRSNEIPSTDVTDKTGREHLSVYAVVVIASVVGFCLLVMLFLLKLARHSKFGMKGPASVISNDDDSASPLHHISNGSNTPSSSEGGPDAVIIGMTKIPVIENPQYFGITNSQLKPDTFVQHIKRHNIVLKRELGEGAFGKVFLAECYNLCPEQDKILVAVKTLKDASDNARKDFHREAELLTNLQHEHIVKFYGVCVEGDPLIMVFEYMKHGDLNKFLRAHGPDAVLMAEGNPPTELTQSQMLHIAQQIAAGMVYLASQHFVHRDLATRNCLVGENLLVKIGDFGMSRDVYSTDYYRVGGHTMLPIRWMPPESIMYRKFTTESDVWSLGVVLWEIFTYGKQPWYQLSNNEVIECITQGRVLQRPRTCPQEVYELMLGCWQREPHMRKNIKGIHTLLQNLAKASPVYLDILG
Dual specificity tyrosine-phosphorylation-regulated kinase 1B, sequence (Q9Y463 whole entry): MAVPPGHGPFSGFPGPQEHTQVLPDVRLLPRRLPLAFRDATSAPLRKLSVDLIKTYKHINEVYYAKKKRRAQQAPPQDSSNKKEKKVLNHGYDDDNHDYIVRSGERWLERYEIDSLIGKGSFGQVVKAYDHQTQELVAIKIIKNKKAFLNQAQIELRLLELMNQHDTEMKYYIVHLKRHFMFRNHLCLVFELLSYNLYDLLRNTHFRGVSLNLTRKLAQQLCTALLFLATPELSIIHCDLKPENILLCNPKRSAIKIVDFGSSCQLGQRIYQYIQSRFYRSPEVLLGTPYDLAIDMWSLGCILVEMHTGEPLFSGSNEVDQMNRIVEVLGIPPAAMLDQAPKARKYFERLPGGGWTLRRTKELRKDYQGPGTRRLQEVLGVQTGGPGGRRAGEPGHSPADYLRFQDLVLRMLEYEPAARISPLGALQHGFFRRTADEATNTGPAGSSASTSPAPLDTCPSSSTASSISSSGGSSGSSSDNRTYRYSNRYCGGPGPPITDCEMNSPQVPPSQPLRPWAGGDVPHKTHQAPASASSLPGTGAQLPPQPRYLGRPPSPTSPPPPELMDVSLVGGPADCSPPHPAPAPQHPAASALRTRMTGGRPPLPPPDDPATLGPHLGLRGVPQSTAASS
SRSF protein kinase 2, sequence (P78362 whole entry): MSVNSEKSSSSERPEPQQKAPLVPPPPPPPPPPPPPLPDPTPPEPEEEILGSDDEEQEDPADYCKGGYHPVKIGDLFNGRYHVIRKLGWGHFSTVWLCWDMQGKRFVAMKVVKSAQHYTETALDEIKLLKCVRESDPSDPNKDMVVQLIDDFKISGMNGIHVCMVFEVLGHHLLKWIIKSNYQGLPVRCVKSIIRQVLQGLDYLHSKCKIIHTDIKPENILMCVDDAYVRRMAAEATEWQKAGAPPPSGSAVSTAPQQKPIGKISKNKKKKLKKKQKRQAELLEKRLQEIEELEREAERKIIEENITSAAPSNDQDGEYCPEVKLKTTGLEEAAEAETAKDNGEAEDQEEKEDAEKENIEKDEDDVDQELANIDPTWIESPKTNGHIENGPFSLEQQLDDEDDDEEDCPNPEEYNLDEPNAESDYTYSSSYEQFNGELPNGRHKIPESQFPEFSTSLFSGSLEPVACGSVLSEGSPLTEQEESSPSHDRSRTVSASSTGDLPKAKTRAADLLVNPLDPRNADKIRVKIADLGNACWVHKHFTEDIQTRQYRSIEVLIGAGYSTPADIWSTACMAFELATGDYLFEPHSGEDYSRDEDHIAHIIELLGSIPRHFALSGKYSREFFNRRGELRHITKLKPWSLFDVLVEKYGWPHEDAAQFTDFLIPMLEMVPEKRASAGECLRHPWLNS
Inhibitor of nuclear factor kappa-B kinase subunit alpha, sequence (O15111 whole entry): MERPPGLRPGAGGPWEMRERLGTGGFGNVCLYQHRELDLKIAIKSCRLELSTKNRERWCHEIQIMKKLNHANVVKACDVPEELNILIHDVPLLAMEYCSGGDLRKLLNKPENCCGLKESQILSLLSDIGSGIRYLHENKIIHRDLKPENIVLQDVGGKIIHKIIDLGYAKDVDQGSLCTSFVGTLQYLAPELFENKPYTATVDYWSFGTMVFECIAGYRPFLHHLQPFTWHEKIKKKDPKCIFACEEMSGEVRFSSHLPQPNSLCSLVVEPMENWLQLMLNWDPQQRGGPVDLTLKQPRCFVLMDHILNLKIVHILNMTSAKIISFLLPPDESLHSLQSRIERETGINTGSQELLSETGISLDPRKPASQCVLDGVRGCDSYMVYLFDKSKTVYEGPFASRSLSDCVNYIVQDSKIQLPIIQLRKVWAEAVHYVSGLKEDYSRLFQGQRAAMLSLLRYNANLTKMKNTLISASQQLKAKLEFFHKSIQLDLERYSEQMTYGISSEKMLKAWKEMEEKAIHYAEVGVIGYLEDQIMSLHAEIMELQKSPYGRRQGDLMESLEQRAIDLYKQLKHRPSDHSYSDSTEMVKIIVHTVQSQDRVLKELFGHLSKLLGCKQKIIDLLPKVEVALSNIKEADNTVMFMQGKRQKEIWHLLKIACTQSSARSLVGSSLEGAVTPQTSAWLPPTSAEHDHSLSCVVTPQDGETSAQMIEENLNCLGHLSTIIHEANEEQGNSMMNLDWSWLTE
Tyrosine-protein kinase Fyn, sequence (P06241 whole entry): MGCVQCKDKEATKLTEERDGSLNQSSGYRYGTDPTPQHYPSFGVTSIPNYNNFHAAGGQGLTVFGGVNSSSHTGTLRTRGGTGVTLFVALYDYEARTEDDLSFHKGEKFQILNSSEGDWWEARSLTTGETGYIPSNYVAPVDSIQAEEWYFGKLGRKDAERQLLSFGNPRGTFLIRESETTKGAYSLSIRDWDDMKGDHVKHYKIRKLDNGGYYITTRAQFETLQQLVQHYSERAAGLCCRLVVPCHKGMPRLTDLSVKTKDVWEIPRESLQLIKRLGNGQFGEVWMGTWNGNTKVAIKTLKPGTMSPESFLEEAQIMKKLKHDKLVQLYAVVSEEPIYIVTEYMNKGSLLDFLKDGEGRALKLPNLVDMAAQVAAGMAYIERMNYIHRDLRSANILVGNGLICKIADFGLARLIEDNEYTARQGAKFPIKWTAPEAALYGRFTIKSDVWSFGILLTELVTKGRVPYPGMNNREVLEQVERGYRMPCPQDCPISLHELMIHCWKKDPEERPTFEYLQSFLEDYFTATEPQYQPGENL

Structure (SMILES): FC(F)(F)c1ccc(CNc2ccc(Cc3c[nH]c4ncc(Cl)cc34)cn2)cn1 [PEXIDARTINIB]
- logD [1]: 3.35
- Papp [2]: 1.4 ×10⁻⁶ cm/s
- pKa [3]: 5.2
- Activity (Mus musculus [4]): 229
- IC50 [5]: 110 nM
- IC50 [6]: 9 nM
- Drug uptake (Brain): ~ 5%
- IC50 [7]: > 10000 nM
- IC50 [8]: > 10000 nM

Structure (SMILES): COc1ncc(F)cc1CNc1ccc(Cc2c[nH]c3ncc(C)cc23)c(F)n1 [PLX-5622]
- IC50 [9]: > 1000 nM
- logD [1]: 3.92
- IC50 [10]: > 1000 nM
- Activity (Mus musculus [11]): 0.823%
- IC50 [12]: > 1000 nM
- IC50 [13]: > 1000 nM
- Papp [2]: 12.2 ×10⁻⁶ cm/s
- IC50 [14]: > 1000 nM
- IC50 [15]: > 1000 nM
- IC50 [16]: > 1000 nM
- Activity (Mus musculus [17]): 0 pg
- pKa [3]: 4.14
- concentration at 4320 h [18]: 9090 ng/mL
- Activity [19]: 0.055 RPKM
- AUC(0-inf) [20]: 2100 ng·h/mL
- IC50 [5]: 2700 nM
- Cmax [21]: 12000 ng/mL
- IC50 [6]: 17 nM
- Drug uptake (Brain): ~ 20%
- IC50 [22]: > 1000 nM
- IC50 (SRSF protein kinase 2): > 1000 nM
- IC50 [7]: > 10000 nM
- Activity [23]: 0 RPKM
- Activity (Mus musculus [24]): 622.98 um3
- Time [25]: 12.7 s
- IC50 (Aurora kinase C): 1000 nM
- Activity (Mus musculus [26]): 70.238%
- Activity [27]: 84.37%
- IC50 [28]: > 1000 nM
- IC50 [8]: > 10000 nM
- IC50 [29]: > 1000 nM
- Activity (Mus musculus [30]): 99.34%
